The record followed here is ChEMBL document CHEMBL5236552, “Discovery of Soticlestat, a Potent and Selective Inhibitor for Cholesterol 24-Hydroxylase (CH24H)” (J Med Chem, 2021).

Structures are written as SMILES.

Common to all, as to assay type: functional, cell-based
Assay [1] can be described thus: Inhibition of testosterone synthesis in human NCI-H295R cells by Enzyme immunoassay. The method in brief: (§1)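 H295R adrenocortical cells grown in DMEM/F12 with 2.5% Nu-serum and 1% ITS-plus, seeded at 5×10^4 per well for three nights, then primed two nights with 20 µM forskolin. Cells washed, then exposed overnight to compound in DMEM/F12 with 1% ITS-plus and 20 µM forskolin. Cortisol, testosterone, aldosterone and corticosterone in the supernatant measured by competitive EIA against a calibration curve; triplicate, mean ± SEM.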

Assay [2] in a line: Inhibition of aldosterone synthesis in human NCI-H295R cells by Enzyme immunoassay. An outline of the steps:
as §1

Assay [3] is described as follows: Inhibition of cortisol synthesis in human NCI-H295R cells by Enzyme immunoassay. The method in brief: as §1
Assay [4] is described as follows: Inhibition of corticosterone synthesis in human NCI-H295R cells by Enzyme immunoassay. The method in brief: as §1

With `CC(=O)N1CCN(c2ccc(OCC3COC(Cn4ccnc4)(c4ccc(Cl)cc4Cl)O3)cc2)CC1` (centres undefined) [KETOCONAZOLE], the IC50 – broadly, the concentration at which inhibition is half-maximal – was 340 nM in assay [1], 1400 nM in assay [2], 440 nM in assay [3] and 2500 nM in assay [4].
